Tests used:
[1] = folding enthalpy; higher = less favourable; fluorescence melt of hairpins on a sequencing array, two-state fit; conditions: sodium 0.088 M
How it was run: (§1)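 Folding enthalpy and melting temperature come from bootstrapped two-state fits to Cy3 fluorescence of library hairpins carrying annealed Cy3 and quencher oligos on a sequenced MiSeq flow cell. Imaging was done in 50 mM Na-HEPES pH 8.0, 25 mM NaCl, stepping by 2.5 °C up to 60 °C, and signals were normalised to pre-quench Cy3 and to control constructs. Results of four replicates were combined by inverse variance, and fitted temperatures were raised by 9.35 °C to match UV melts.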

[2] = melting temperature; fluorescence melt of hairpins on a sequencing array, two-state fit, raised by 9.35 °C to match UV melts; conditions: sodium 0.088 M
How it was run: as §1

Row | Sequence | folding enthalpy [1] [kcal/mol] | Tm [2] [°C]
1 | GCTCGGGCGAAAGCCAGC (((..(((....)))))) | -8.16 | 52
2 | GCTCGTCGAAAGACAGC (((.(((....)))))) | -29.6 | 51.4
3 | GCTCGTGGAAACACAAGC (((.(((....))).))) | -20 | 43.9
4 | GCTCGTGGAAACACGGGC ((.((((....)))).)) | -37.1 | 62.2
5 | GCTCTACGAAAGTAAAGC (((.(((....))).))) | -22.9 | 38.4
6 | GCTCTCACGAAAGTGAGC (((..(((....)))))) | -7.6 | 35.8
7 | GCTCTCCCGAAAGGGAGC (((..(((....)))))) | -7.28 | 33
8 | GCTCTCGAAAGAGAAGC ((((((....))).))) | -22 | 49.8
9 | GCTCTCGAAAGAGATAGC ((((((....)))..))) | -22.6 | 41.8
10 | GCTCTCGAAAGAGCTAGC ((((((....)))..))) | -15.5 | 50.3
11 | GCTCTCGAAAGAGGTAGC ((((((....)))..))) | -25.4 | 38.4
12 | GCTCTCGAAAGAGTGAGC ((((((....)))..))) | -26 | 41.6
13 | GCTCTCGGAAACGGGAGC ((((.((....)).)))) | -41.3 | 57.4
14 | GCTCTGCGAAAGCAAGC (((.(((....)))))) | -16.8 | 48.2
15 | GCTCTGCGAAAGCGCAGC (((..((....))..))) | -11.4 | 37.6
16 | GCTCTGCGAAAGCGTAGC (((..((....))..))) | -17.6 | 38.2
17 | GCTCTGGGAAACCAGAAC (.(((((....))))).) | -16.9 | 37.1
18 | GCTCTGGGAAACCAGAGC (((((((....))))))) | -42.5 | 69
19 | GCTCTTCGAAAGAATAGC (((.(((....))).))) | -30.7 | 38.5
20 | GCTCTTGAAAAAGAGC ((((((....)))))) | -32.6 | 58.1
21 | GCTCTTTCGAAAGAAAGC (((..(((....)))))) | -13.4 | 32.5
22 | GCTGAAACGAAAGTTAGC (((..(((....)))))) | -20.6 | 35
23 | GCTGAACCGAAAGGTAGC (((..(((....)))))) | -21.9 | 42.1

Row | Sequence | folding enthalpy [1] [kcal/mol] | Tm [2] [°C]
24 | GCTGAACGAAAGTTAGC (((.(((....)))))) | -26 | 44.1
25 | GCTGAAGCGAAAGCTAGC (((..(((....)))))) | -18.6 | 44.6
26 | GCTGAAGGAAACTTTAGC (((.(((....))).))) | -29.2 | 41.5
27 | GCTGACACGAAAGTGAGC (((..(((....)))))) | -18.3 | 40.3
28 | GCTGACCGAAAGGTAAGC (((.(((....))).))) | -33.5 | 57.8
29 | GCTGACGAAAGTCAGAGC ((((((....)))..))) | -13.4 | 55.8
30 | GCTGACGAAAGTCCAAGC ((((((....)))..))) | -16.5 | 43.5
31 | GCTGACGAAAGTCCAGC ((((((....))).))) | -24.7 | 54.5
32 | GCTGACGGAAACACCAGC ((((..(....)..)))) | -13.1 | 33.3
33 | GCTGACGGAAACGTCGGC ((.((((....)))).)) | -48.3 | 63.3
34 | GCTGAGCCGAAAGGCAGC (((..(((....)))))) | -15.2 | 51.7
35 | GCTGAGCGAAAGCACAGC ((((.((....)).)))) | -35.6 | 67.8
36 | GCTGAGCGAAAGCCCCGC ((.(.((....)).).)) | -12 | 35.8
37 | GCTGAGCGAAAGCCCGGC ((.(.((....)).).)) | -20.1 | 52.2
38 | GCTGAGCGAAAGCGGAGC (((..((....))..))) | -26.9 | 62.4
39 | GCTGAGCGAAAGCTACGC ((..(((....)))..)) | -16.3 | 44.4
40 | GCTGAGCGAAAGCTTCGC ((..(((....)))..)) | -13.4 | 49.5
41 | GCTGAGGGAAACCTTAGC (((.(((....))).))) | -33.7 | 47.1
42 | GCTGCACGAAAGTGAAGC (((.(((....))).))) | -36 | 60.5
43 | GCTGCAGCGAAAGCTAGC (((..(((....)))))) | -11.9 | 48.7
44 | GCTGCAGGAAACCACAGC ((((..(....)..)))) | -24.9 | 37
45 | GCTGCAGGAAACTGCAAC (.(((((....))))).) | -13.5 | 40.9

Source: the array DNA melting data of Ke et al. (doi:10.1101/2024.01.08.574731)
